Source: PubChem
MrgX1 ag = agonists of human MrgX1 receptor | MrgX1-HEK293 cells, Fluo-4 calcium fluorescence, agonist mode; hits give high values | B-score at 10 µM | 310,000 compounds, 0.44% hits;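 active means calcium response B-score plate-corrected fluorescence ratio at least 3 library SD, with starting fluorescence B-score inside 5 SD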
Target sequence (Q96LB2 whole entry, looked up): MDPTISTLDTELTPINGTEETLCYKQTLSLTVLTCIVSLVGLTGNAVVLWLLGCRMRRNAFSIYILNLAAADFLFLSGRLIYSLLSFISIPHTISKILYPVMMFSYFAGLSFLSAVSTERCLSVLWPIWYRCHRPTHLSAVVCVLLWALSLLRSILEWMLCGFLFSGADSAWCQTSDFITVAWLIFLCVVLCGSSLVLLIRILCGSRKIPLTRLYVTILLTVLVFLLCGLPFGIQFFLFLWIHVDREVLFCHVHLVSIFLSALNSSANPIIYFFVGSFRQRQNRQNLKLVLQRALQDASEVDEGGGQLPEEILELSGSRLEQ
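Material: MrgX1-expressing HEK293 cells / Dosing: compound as first of three additions / Incubation: overnight seeding, then 1 h dark dye loading / Signal: Fluo-4 NW calcium fluorescence / Evaluation: B-scored fluorescence response ratio / Benchmarks: positive and negative control wells on each plate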
MrgX1 allo act = allosterically activates human MrgX1 receptor signaling; B-score at 10 µM; Q96LB2; 310,000 compounds, 0.63% hits; MrgX1-HEK293, Fluo-4 calcium flux, FDSS; hits give high values;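 active means plate-corrected calcium response at least 3 library SD above typical, normal starting fluorescence, not activating the receptor alone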;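 further: compound read alongside a low EC10 to EC30 dose of BAM8-22 agonist; peak minus trough fluorescence over baseline measured at the second addition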
RGS4 pot = RGS4 potentiation or activation; HEK293 M3R/inducible RGS4, carbachol calcium flux Fluo4; hits give low values; AID 463111; B-score at 10 µM; 310,000 compounds, 0.92% hits;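 active means B-score of the integrated calcium signal more than 4 SD below the library mean, with starting fluorescence not abnormally high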;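 further: negative B-score means reduced calcium response which marks RGS4 activation or potentiation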
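System: HEK293 FlpIn-TREx cells, stable M3R, doxycycline-inducible RGS4. Timing: overnight RGS4 induction, 30 min dye load 37 °C, 20 min compound RT. Also added: carbachol, ECmax concentration. Measured by: Fluo4 fluorescence kinetic imaging of calcium. Evaluation: integrated calcium ratio converted to B score.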
RGS4 block = human RGS4 inhibition. AID 463165. P49798. B-score at 10 µM. HEK293 M3R/RGS4 inducible, Fluo-4 calcium flux; hits give high values; triggered by carbachol at its EC20. 310,000 compounds, 0.45% hits;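 active means B-score, a plate-corrected calcium signal, over three deviations above library mean, with baseline fluorescence within five deviations of library mean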;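 further: RGS4 expression induced by doxycycline in cells with stable M3 receptor; B-score is computed from the integrated fluorescence ratio over baseline after carbachol; higher B-score means a larger calcium signal and so more RGS4 inhibition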
Target sequence (P49798 whole entry, looked up): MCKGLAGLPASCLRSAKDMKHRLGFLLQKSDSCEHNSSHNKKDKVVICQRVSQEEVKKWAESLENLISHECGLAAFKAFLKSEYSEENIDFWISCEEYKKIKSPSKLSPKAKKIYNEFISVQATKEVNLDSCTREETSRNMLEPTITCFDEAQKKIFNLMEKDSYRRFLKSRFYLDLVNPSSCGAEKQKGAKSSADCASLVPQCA
MrgX1 antag = antagonists of human MrgX1 receptor | MRGX1-HEK293 calcium flux, Fluo-4, BAM8-22 antagonism; hits give low values | Q96LB2 | 310,000 compounds, 1.3% hits | B-score at 10 µM;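 active means calcium-response B-score plate-corrected more than 3 library SD below zero, starting fluorescence within 5 deviations, no agonist response on first addition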;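 further: peak minus trough fluorescence over baseline after final BAM8-22 challenge near maximal dose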
MrgX1 ant reconf = reconfirmed antagonist of human MrgX1 receptor signaling | shares compounds with MrgX1 antag | MrgX1-HEK293, BAM8-22 calcium flux, Fluo-4; hits give low values | remaining BAM8-22 calcium response % of control (hits give low values), % at 10 µM | 2,300 compounds, 19% hits | AID 602420;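 active means remaining agonist calcium response no higher than 100% minus 3 SD of agonist-only control wells, with starting fluorescence near control levels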;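 further: agonist BAM8-22 given at a near maximal EC90 to ECmax level; peak minus minimum fluorescence divided by baseline after agonist addition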
HEK293 Ca flux = MrgX1 antagonist counter-screen hit in parental HEK293 cells. shares compounds with MrgX1 antag. Fluo-4 calcium fluorescence, FDSS. fluorescence ratio F(max-min)/F0 at 10 µM. 4,000 compounds, 2% hits. AID 624111;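 active means duplicate-averaged calcium fluorescence ratio at least three times the standard deviation of buffer wells, a nonspecific response in parental cells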
HEK293 Ca counter = activity in parental HEK293 cells without MrgX1 | shares compounds with MrgX1 antag | parental HEK293 calcium flux, Fluo-4 fluorescence ratio; hits give high values | fluorescence ratio F(max-min)/F0 at 10 µM | 4,000 compounds, 0.4% hits | AID 624114;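 active means calcium fluorescence ratio, averaged over duplicates, at least 3 SD of the buffer-well ratio, meaning a nonspecific response in receptor-free cells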;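 further: untransfected parental HEK293 lacking MrgX1 used as counterscreen for MrgX1 allosteric activators; fluorescence change taken during the second addition on a kinetic imager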
HEK293 Ca cntr2 = MrgX1 activator counter-screen hit in parental HEK293 cells | 4,000 compounds, 8.7% hits | Fluo-4 calcium fluorescence (FDSS); hits give high values | shares compounds with MrgX1 antag | fluorescence ratio F(max-min)/F0 at 10 µM | AID 624115;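 active means calcium fluorescence ratio at least three times the spread of buffer wells, meaning a non-specific response in parental cells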
Large screens that a line does not name were inactive (follow-up assays come after a bar, where shown). Most compounds without a hit are left out; they make up all but 3.5% or so of the library.

OC(CCN1CCCCC1)(c1ccccc1)c1ccccc1	MrgX1 antag -7.15 | MrgX1 ant reconf inactive | HEK293 Ca flux inactive | HEK293 Ca counter inactive | HEK293 Ca cntr2 inactive
COc1ccc(NS(=O)(=O)c2cc3c(cc2C)NC(=O)CO3)c(OC)c1	MrgX1 antag -4.91 | MrgX1 ant reconf inactive | HEK293 Ca flux inactive | HEK293 Ca counter inactive | HEK293 Ca cntr2 inactive
Cc1ccc(SCCNS(C)(=O)=O)cc1	MrgX1 antag -5.07 | MrgX1 ant reconf inactive | HEK293 Ca flux inactive | HEK293 Ca counter inactive | HEK293 Ca cntr2 inactive
O=C(Cn1nnc(-c2ccccc2)n1)Nc1cccc(S(=O)(=O)N2CCOCC2)c1	MrgX1 antag -4.78 | MrgX1 ant reconf 69.9% | HEK293 Ca flux inactive | HEK293 Ca counter inactive | HEK293 Ca cntr2 inactive
CCCNc1c(F)c(F)c2c(C)c3ccccc3nc2c1F	RGS4 pot -7.49, MrgX1 antag -6.04 | MrgX1 ant reconf inactive | HEK293 Ca flux 0.364 | HEK293 Ca counter inactive | HEK293 Ca cntr2 89.9
COC(=O)C1=C(C)NC(C)=C(C(=O)OCCN(C)Cc2ccccc2)C1c1cccc([N+](=O)[O-])c1 (stereo unspecified)	none
COCCn1c(SCc2cccc([N+](=O)[O-])c2)nc2ccccc2c1=O	none
COc1cc(-c2nnn(CC#N)n2)ccc1OCc1ccccc1	MrgX1 antag -4.7 | MrgX1 ant reconf inactive | HEK293 Ca flux inactive | HEK293 Ca counter inactive | HEK293 Ca cntr2 inactive
COc1ccccc1CC(=O)Nc1ccc(Cl)cc1C(=O)O	none
CCOCCCNC(=O)CN1C(=O)COc2ccc(S(=O)(=O)N3CC(C)CC(C)C3)cc21 (stereo unspecified)	none
O=C1C2CCCN2C(c2cccc(Br)c2)N1c1ccc(F)cc1 (stereo unspecified)	none
CCOC(=O)Nc1ccc2c(CN3C(=O)NC(CC)(CC)C3=O)cc(=O)oc2c1	MrgX1 antag -4.7 | MrgX1 ant reconf 81% | HEK293 Ca flux inactive | HEK293 Ca counter inactive | HEK293 Ca cntr2 inactive
CC(Sc1ccccc1)C(=O)NN=C1CCCCCC1 (stereo unspecified)	none
O=C(NCC(c1cccnc1)N1CCN(c2ccc(F)cc2)CC1)c1ccccc1 (stereo unspecified)	none
O=C(NCC1CCCN1S(=O)(=O)c1cccs1)c1ccc(Cl)cc1 (stereo unspecified)	MrgX1 antag -5.65 | MrgX1 ant reconf inactive | HEK293 Ca flux inactive | HEK293 Ca counter inactive | HEK293 Ca cntr2 inactive
COc1ccc(CC(NC(C)=O)C(=O)NC2CCN(c3nc(C)cc(C)c3C#N)CC2)c(OC)c1 (stereo unspecified)	none
O=C(OCn1ncc(Cl)c(Cl)c1=O)c1ccc(F)cc1	none
COc1ccc(C2N(c3ccc(F)cc3)C(=O)C3CCCN32)cc1 (stereo unspecified)	MrgX1 antag -6.3 | MrgX1 ant reconf inactive | HEK293 Ca flux inactive | HEK293 Ca counter inactive | HEK293 Ca cntr2 inactive
CCCC[C@@H]1CNC(=O)C(=O)N1CC(C)(C)C	MrgX1 antag -7.17 | MrgX1 ant reconf inactive | HEK293 Ca flux inactive | HEK293 Ca counter inactive | HEK293 Ca cntr2 inactive
CCOC(=O)CC1C(=O)NCCN1Cc1cccc(C(F)(F)F)c1 (stereo unspecified)	MrgX1 antag -4.67 | MrgX1 ant reconf inactive | HEK293 Ca flux inactive | HEK293 Ca counter inactive | HEK293 Ca cntr2 inactive
CN(Cc1nc(-c2ccc3c(c2)OCO3)no1)CC1(N2CCOCC2)CCCCC1	none
Cc1cc(C)c(C(N)=O)c(NC(=O)Nc2ccccc2Cl)n1	MrgX1 antag -4.6 | MrgX1 ant reconf inactive | HEK293 Ca flux inactive | HEK293 Ca counter inactive | HEK293 Ca cntr2 inactive
CC1CCCN(C(=O)c2cn(-c3ccccc3)nc2-c2cccnc2)C1 (stereo unspecified)	MrgX1 antag -6.83 | MrgX1 ant reconf inactive | HEK293 Ca flux inactive | HEK293 Ca counter inactive | HEK293 Ca cntr2 inactive
COc1ccc(-c2nc(C3CCCCC3)c3cc(OC)ccc3n2)cc1	MrgX1 antag -5 | MrgX1 ant reconf inactive | HEK293 Ca flux inactive | HEK293 Ca counter inactive | HEK293 Ca cntr2 inactive
CCOc1cccc(CN2CCN(CCCc3ccccc3)C(CCO)C2)c1O (stereo unspecified)	none
CN(C)c1ccnc(Nc2ccc(O)cc2)c1C#N	none
Cc1ccc(Nc2nc3ccccc3n3cnnc23)cc1Cl	none
C=CCn1c(SCc2cccc(C#N)c2)nnc1-c1ccccc1O	MrgX1 antag -4.58 | MrgX1 ant reconf inactive | HEK293 Ca flux inactive | HEK293 Ca counter inactive | HEK293 Ca cntr2 inactive
O=[N+]([O-])c1ccccc1S(=O)(=O)Oc1ccc(/C=N/n2cnnc2)cc1	none
CC1CCN(C(=O)c2cc(F)c(F)cc2Cl)CC1	MrgX1 antag -5.2 | MrgX1 ant reconf inactive | HEK293 Ca flux inactive | HEK293 Ca counter inactive | HEK293 Ca cntr2 inactive
O=C1CCN(S(=O)(=O)c2ccc(Cl)cc2)CCN1	MrgX1 antag -4.64 | MrgX1 ant reconf 84.2% | HEK293 Ca flux inactive | HEK293 Ca counter inactive | HEK293 Ca cntr2 inactive
COCC(=O)N1CCN(c2nc3ccccc3o2)CC1	MrgX1 antag -4.52 | MrgX1 ant reconf inactive | HEK293 Ca flux inactive | HEK293 Ca counter inactive | HEK293 Ca cntr2 inactive
Cn1cc(CNC(=O)C2CCC(=O)N(Cc3ccccc3F)C2)cn1 (stereo unspecified)	MrgX1 antag -4.74 | MrgX1 ant reconf inactive | HEK293 Ca flux inactive | HEK293 Ca counter inactive | HEK293 Ca cntr2 inactive
CC(C)(C)NC(=O)NC(=O)CSc1cccc(C(F)(F)F)c1	none
COc1ccc(Cl)cc1NC(=O)CN(C)C(=O)Cc1ccsc1	MrgX1 antag -6.79 | MrgX1 ant reconf inactive | HEK293 Ca flux inactive | HEK293 Ca counter inactive | HEK293 Ca cntr2 inactive
Cn1c(N)c(C(=O)COC(=O)CNS(=O)(=O)c2ccc(Cl)c(Cl)c2)c(=O)n(C)c1=O	none
O=C(NC1CCCCC1)C(c1cccnc1)N(C(=O)c1csnn1)c1ccccc1F (stereo unspecified)	none
Nc1nc(/C=C/c2ccc(F)cc2)nc(-c2ccccc2O)n1	MrgX1 antag -6.8 | MrgX1 ant reconf 84% | HEK293 Ca flux inactive | HEK293 Ca counter inactive | HEK293 Ca cntr2 inactive
COc1ccc(Nc2nc(N3CCCC3)nc(N3CCOCC3)n2)cc1	none
Cc1cc(N)n(-c2ccc3ccccc3c2)n1	none
COc1ccc(C(=O)Nc2c(N)nc(SCC(=O)NCC3CCCO3)[nH]c2=O)cc1 (stereo unspecified)	none
O=C1CSC(c2ccccc2)N1c1cccnc1 (stereo unspecified)	none
CCC1Sc2ccccc2N(CC(=O)NC2CC2)C1=O (stereo unspecified)	MrgX1 antag -6.98 | MrgX1 ant reconf inactive | HEK293 Ca flux inactive | HEK293 Ca counter inactive | HEK293 Ca cntr2 inactive
